Measured values reported in ChEMBL document CHEMBL3769358, “Arylboronic acids as dual-action FAAH and TRPV1 ligands” (Bioorg Med Chem Lett, 2016).

Key:
[1] = target: T1, Transient receptor potential cation channel subfamily V member 1 (Homo sapiens, UniProt Q8NER1); assay: Agonist activity at recombinant human TRPV1 channel expressed in HEK293 cells assessed as increase in intracellular Ca2+ concentration by Fluo-4-AM dye based spectrofluorimetry relative to ionomycin; format: cell-based
Method in brief: (§1)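 HEK293 cells stably expressing human TRPV1, grown in MEM with non-essential amino acids, 10% FBS and 2 mM glutamine at 37 °C, 5% CO2. Cells loaded 1 h at room temperature with Fluo-4-AM (4 µM), washed into Tyrode's buffer pH 7.4, about 100,000 cells per stirred cuvette. Fluorescence (ex 488/em 516 nm) read at 25 °C. Efficacy normalised to 4 µM ionomycin, with wild-type HEK293 response subtracted when significant. EC50 from GraphPad; n = 4.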

[2] = target: T1, Transient receptor potential cation channel subfamily V member 1; assay: Agonist activity at recombinant human TRPV1 channel expressed in HEK293 cells assessed as increase in intracellular Ca2+ concentration by Fluo-4-AM dye based spectrofluorimetry; format: cell-based; method in brief: as §1
[3] = target: T1, Transient receptor potential cation channel subfamily V member 1; assay: Antagonist activity at recombinant human TRPV1 channel expressed in HEK293 cells assessed as inhibition of capsiacin-induced Ca2+ flux preincubated for 5 mins followed by capsiacin challenge by Fluo-4-AM dye based spectrofluorimetry; format: cell-based
Method in brief: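 Fluo-4-loaded HEK293 cells stably expressing human TRPV1, in Tyrode's buffer pH 7.4, read at 25 °C (ex 488/em 516 nm). Test compound added to the cuvette 5 min before 0.1 µM capsaicin. IC50 taken as half-maximal inhibition of capsaicin-induced [Ca2+]i rise, calculated in GraphPad; mean of n = 4.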

[4] = target: T2, Fatty-acid amide hydrolase 1 (Rattus norvegicus, UniProt P97612); assay: Inhibition of rat brain FAAH assessed as hydrolysis of [14C]AEA to [14C]Ethanolamine incubated for 30 mins by scintillation counting method
T2 sequence (P97612 whole entry): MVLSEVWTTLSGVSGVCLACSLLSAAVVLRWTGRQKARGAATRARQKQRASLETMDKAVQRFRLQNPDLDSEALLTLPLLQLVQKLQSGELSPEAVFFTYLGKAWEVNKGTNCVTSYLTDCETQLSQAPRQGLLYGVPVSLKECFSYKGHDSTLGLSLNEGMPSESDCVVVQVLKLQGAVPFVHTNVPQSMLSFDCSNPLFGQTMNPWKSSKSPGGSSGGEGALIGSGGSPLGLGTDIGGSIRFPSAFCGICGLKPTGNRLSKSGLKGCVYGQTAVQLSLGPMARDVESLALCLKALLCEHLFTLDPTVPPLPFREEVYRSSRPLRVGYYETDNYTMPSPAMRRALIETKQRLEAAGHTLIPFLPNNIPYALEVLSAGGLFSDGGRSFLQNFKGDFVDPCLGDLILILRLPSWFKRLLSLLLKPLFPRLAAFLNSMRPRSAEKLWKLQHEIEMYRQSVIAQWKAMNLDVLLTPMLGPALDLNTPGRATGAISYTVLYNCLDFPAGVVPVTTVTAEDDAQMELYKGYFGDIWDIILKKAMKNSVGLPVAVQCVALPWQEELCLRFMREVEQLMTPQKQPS

[5] = target: T1, Transient receptor potential cation channel subfamily V member 1; assay: Antagonist activity at recombinant human TRPV1 channel expressed in HEK293 cells assessed as inhibition of capsiacin-induced Ca2+ flux by Fluo-4 dye based spectrofluorimetry assay

T1 sequence (Q8NER1 whole entry): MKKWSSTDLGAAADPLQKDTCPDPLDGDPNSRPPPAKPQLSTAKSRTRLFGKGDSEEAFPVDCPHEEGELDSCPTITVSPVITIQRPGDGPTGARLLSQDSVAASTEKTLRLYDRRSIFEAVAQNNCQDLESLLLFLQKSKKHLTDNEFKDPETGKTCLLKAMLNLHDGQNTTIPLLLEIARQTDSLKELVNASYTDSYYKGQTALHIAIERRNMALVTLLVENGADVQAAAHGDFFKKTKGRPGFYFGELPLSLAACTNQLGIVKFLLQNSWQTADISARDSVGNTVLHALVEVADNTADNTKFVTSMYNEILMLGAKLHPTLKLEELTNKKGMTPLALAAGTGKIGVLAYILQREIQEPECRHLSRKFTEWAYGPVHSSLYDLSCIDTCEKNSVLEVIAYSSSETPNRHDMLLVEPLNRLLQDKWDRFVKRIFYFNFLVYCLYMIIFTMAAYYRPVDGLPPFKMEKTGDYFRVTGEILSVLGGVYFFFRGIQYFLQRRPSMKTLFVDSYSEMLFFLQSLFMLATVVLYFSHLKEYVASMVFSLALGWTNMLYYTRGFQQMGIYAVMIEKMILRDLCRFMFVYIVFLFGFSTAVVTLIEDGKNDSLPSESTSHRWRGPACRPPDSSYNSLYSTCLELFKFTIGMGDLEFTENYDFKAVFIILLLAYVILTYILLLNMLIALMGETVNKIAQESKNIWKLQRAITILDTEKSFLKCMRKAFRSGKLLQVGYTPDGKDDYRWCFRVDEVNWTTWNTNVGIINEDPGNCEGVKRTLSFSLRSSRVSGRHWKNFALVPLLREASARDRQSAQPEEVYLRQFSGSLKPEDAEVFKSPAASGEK

CCCCC/C=C\C/C=C\C/C=C\C/C=C\CCCC(=O)NCCc1c[nH]c2ccc(O)cc12
Efficacy [1]: < 10%

COc1cc(CNC(=O)CCCCCCCc2ccccc2)ccc1B(O)O
Efficacy [1]: 62.5%
EC50 [2]: 51 nM
IC50 [3]: 34 nM
IC50 [4]: 1770 nM

COc1cc(CNC(=O)CCCCCc2ccccc2)ccc1B(O)O
Efficacy [1]: 59.3%
EC50 [2]: 1460 nM
IC50 [3]: 1530 nM
IC50 [4]: 1320 nM

O=C(Cc1ccc(B(O)O)cc1)NCc1ccc(-c2ccccc2)cc1
Efficacy [1]: 27.4%
EC50 [2]: 310 nM
IC50 [3]: 5530 nM
IC50 [4]: 280 nM

O=C(Oc1ccc(C(F)(F)F)cc1)N1CCN(c2ncccc2C(F)(F)F)CC1
Efficacy [1]: < 10%

O=C(Cc1ccc(-c2ccccc2)cc1)Nc1ccc(B(O)O)cc1
Efficacy [1]: < 10%
IC50 [3]: > 10000 nM
IC50 [4]: > 10000 nM

OB(O)c1ccc(-c2ccccc2)cc1 [BIPHENYLBORONIC ACID]
Efficacy [1]: < 10%
IC50 [3]: > 10000 nM
IC50 [4]: 790 nM

O=C(CCc1ccccc1)NCc1ccc(B(O)O)cc1
Efficacy [1]: 60.2%
EC50 [2]: 320 nM
IC50 [3]: 230 nM
IC50 [4]: > 10000 nM

CC(C)(C)c1ccc(C(=O)Nc2ccc(B(O)O)cc2)cc1
Efficacy [1]: 39.3%
EC50 [2]: 520 nM
IC50 [3]: 780 nM
IC50 [4]: > 10000 nM

O=C(NCCCCCc1ccccc1)c1ccc(B(O)O)cc1
Efficacy [1]: < 10%
IC50 [3]: > 10000 nM
IC50 [4]: 180 nM

O=C(CCCCCCCc1ccccc1)NCc1ccc(B(O)O)cc1
Efficacy [1]: 54.7%
EC50 [2]: 1000 nM
IC50 [3]: 500 nM
IC50 [4]: 470 nM

O=C(Cc1ccc(B(O)O)cc1)NCCCCc1ccccc1
Efficacy [1]: 44.9%
EC50 [2]: 1990 nM
IC50 [3]: 2190 nM
IC50 [4]: 1170 nM

CC(C)(C)c1ccc(NC(=O)c2ccc(B(O)O)cc2)cc1
Efficacy [1]: < 10%
IC50 [3]: 750 nM
IC50 [4]: 5500 nM

COc1cc(CNC(=O)Nc2ccc(C(C)(C)C)cc2)ccc1B(O)O
Efficacy [1]: < 10%
IC50 [3]: 8110 nM
IC50 [4]: 4280 nM

O=C(/C=C/c1ccc(Cl)cc1)Nc1cccc(B(O)O)c1
Efficacy [1]: < 10%
IC50 [3]: 41 nM
IC50 [4]: > 10000 nM

O=C(/C=C/c1ccc(Cl)cc1)Nc1ccc(B(O)O)cc1
Efficacy [1]: < 10%
IC50 [3]: 1390 nM
IC50 [4]: 560 nM

O=C(NCc1ccccc1)c1ccc(B(O)O)cc1
Efficacy [1]: < 10%
IC50 [3]: > 10000 nM
IC50 [4]: 2870 nM

CC(C)(C)c1ccc(NC(=O)Cc2ccc(B(O)O)cc2)cc1
Efficacy [1]: < 10%
IC50 [3]: > 10000 nM
IC50 [4]: > 10000 nM

CC(C)(C)c1ccc(NC(=O)NCc2ccc(B(O)O)cc2)cc1
Efficacy [1]: < 10%
IC50 [3]: 4130 nM
IC50 [4]: 1990 nM

CC(C)(C)c1ccc(NC(=O)Nc2ccc(B(O)O)cc2)cc1
Efficacy [1]: < 10%
IC50 [3]: 1950 nM
IC50 [4]: > 10000 nM

O=C(/C=C/c1ccc(Cl)cc1)NCc1ccc(B(O)O)cc1
Efficacy [1]: < 10%
IC50 [3]: > 10000 nM
IC50 [4]: 1510 nM

O=C(Cc1ccc(O)cc1)NCCCCCCCc1ccccc1
Efficacy [1]: 64.7%
EC50 [2]: 170 nM
IC50 [3]: 260 nM

O=C(Cc1ccccc1)NCCCCCCCc1ccccc1
Efficacy [1]: 54.6%
EC50 [2]: 660 nM
IC50 [3]: 1210 nM
IC50 [4]: > 10000 nM

O=C(Cc1ccc(B(O)O)cc1)NCc1ccccc1
Efficacy [1]: < 10%
IC50 [3]: > 10000 nM
IC50 [4]: > 10000 nM

O=C(CCCCCCCc1ccccc1)Nc1ccc(B(O)O)cc1
Efficacy [1]: < 10%
IC50 [3]: > 10000 nM
IC50 [4]: 390 nM

CCCCCCCCCc1ccc(B(O)O)cc1
Efficacy [1]: < 10%
IC50 [3]: > 10000 nM
IC50 [4]: 2920 nM

O=C(NCc1ccc(-c2ccccc2)cc1)c1ccc(B(O)O)cc1
Efficacy [1]: < 10%
IC50 [3]: > 10000 nM
IC50 [4]: 1860 nM

COc1cccc(NC(=O)/C=C/c2ccc(Cl)cc2)c1
Efficacy [1]: < 10%
IC50 [3]: 190 nM
IC50 [4]: > 10000 nM
IC50 [5]: 270 nM

O=C(Cc1ccc(B(O)O)cc1)NCCCCCCCc1ccccc1
Efficacy [1]: 52.5%
EC50 [2]: 370 nM
IC50 [3]: 370 nM
IC50 [4]: 250 nM

O=C(CCCCCc1ccccc1)Nc1ccc(B(O)O)cc1
Efficacy [1]: < 10%
IC50 [3]: > 10000 nM
IC50 [4]: 570 nM

O=C(Cc1ccc(B(O)O)cc1)NCCCCCc1ccccc1
Efficacy [1]: 62.8%
EC50 [2]: 2250 nM
IC50 [3]: 2530 nM
IC50 [4]: 630 nM

CCCCCCCC/C=C\CCCCCCCC(=O)NCc1ccc(B(O)O)c(OC)c1
Efficacy [1]: 49.2%
EC50 [2]: 20 nM
IC50 [3]: 32 nM
IC50 [4]: > 10000 nM

O=C(NCCCCc1ccccc1)c1ccc(B(O)O)cc1
Efficacy [1]: < 10%
IC50 [3]: > 10000 nM
IC50 [4]: 580 nM

O=C(NCc1ccc(B(O)O)cc1)c1ccc(-c2ccccc2)cc1
Efficacy [1]: 22%
EC50 [2]: 4230 nM
IC50 [3]: 7110 nM
IC50 [4]: 330 nM

CCCCCCCC/C=C\CCCCCCCC(=O)NCc1ccc(B(O)O)cc1
Efficacy [1]: 42.2%
EC50 [2]: 22 nM
IC50 [3]: 47 nM
IC50 [4]: > 10000 nM

O=C(NCCc1ccc(O)cc1)c1ccc(B(O)O)cc1
Efficacy [1]: < 10%
IC50 [3]: > 10000 nM
IC50 [4]: > 10000 nM

O=C(CCCCCc1ccccc1)NCc1ccc(B(O)O)cc1
Efficacy [1]: 41.1%
EC50 [2]: 1530 nM
IC50 [3]: 2890 nM
IC50 [4]: 1080 nM

O=C(Nc1ccc(-c2ccccc2)cc1)c1ccc(B(O)O)cc1
Efficacy [1]: 12.5%
EC50 [2]: 3970 nM
IC50 [3]: > 10000 nM
IC50 [4]: 150 nM
